The subject of one test is Canis familiaris. Briefly: Compound tested […] for % change of plasma cholesterol in cholestyramine-primed dogs after oral administration at 4 mg/kg. The class given is functional, Canis lupus familiaris.
For the next test, the system named is Rattus norvegicus. The experiment in a line: […] acute inhibition of [14C]cholesterol synthesis in the rat post peroral administration of the test compound at 0.45 mg/kg. In kind it is functional. The settings on record: route oral. An outline of the steps: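 Rats given a single oral dose of 0.45 mg/kg; [14C]acetate incorporation into cholesterol measured 1 h after dosing as index of acute cholesterol synthesis inhibition.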

Test [1] deals with T1, 3-hydroxy-3-methylglutaryl-coenzyme A reductase (Homo sapiens, UniProt P04035).
T1 sequence (P04035 whole entry): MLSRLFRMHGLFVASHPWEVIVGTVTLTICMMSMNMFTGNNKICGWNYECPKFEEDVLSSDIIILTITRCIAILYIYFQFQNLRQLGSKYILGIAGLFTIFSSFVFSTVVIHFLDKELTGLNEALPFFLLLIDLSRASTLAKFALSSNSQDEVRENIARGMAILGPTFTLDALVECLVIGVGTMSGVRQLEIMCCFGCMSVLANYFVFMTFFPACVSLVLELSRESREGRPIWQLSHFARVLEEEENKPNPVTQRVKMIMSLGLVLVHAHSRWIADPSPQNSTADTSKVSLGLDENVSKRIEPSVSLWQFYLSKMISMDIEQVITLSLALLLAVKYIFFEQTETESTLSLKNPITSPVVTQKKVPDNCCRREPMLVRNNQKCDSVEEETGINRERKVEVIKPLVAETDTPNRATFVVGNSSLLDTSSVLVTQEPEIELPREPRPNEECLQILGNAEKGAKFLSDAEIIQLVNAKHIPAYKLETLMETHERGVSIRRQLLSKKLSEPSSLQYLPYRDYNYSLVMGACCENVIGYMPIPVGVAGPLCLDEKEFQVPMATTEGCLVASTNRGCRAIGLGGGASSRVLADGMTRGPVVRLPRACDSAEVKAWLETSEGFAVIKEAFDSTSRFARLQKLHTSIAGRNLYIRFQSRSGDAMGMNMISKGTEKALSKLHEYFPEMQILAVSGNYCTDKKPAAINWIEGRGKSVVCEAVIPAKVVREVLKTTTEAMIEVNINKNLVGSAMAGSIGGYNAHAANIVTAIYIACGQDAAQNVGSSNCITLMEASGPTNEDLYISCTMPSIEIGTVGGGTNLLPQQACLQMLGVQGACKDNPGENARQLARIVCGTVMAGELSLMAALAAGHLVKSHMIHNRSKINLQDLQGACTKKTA
Briefly: The compound was tested in vitro for inhibitory activity against HMG-CoA reductase.

By IC50 is commonly meant the concentration needed to halve the response being measured. A lower IC50 goes with inhibition by little substance.

On to `CC[C@H](C)C(=O)O[C@H]1C[C@@H](C)C=C2C=C[C@H](C)[C@H](CC[C@@H]3C[C@@H](O)CC(=O)O3)C21` (some centres undefined), for which the Change with Canis familiaris was -42%; in the test on Rattus norvegicus, -55%.

Take `CCC(C)(C)C(=O)O[C@H]1C[C@@H](C)C=C2C=C[C@H](C)[C@H](CC[C@@H]3C[C@@H](O)CC(=O)O3)C21` (some centres undefined): the results for the Change in the test with Canis familiaris and in the test with Rattus norvegicus were -60% and -65%, respectively.

Take `CCC(C)(C)C(=O)O[C@@H]1C2C(=C[C@H](C)[C@@H]1O)C=C[C@H](C)[C@@H]2CC[C@@H]1C[C@@H](O)CC(=O)O1` (some centres undefined): the Change in the test with Canis familiaris was -36%; with Rattus norvegicus it was -45%.

With `CCC(C)(C)C(=O)O[C@@H]1C2C(=C[C@H](C)[C@H]1[C@@H](O)c1ccccc1)C=C[C@H](C)[C@@H]2CC[C@@H]1C[C@@H](O)CC(=O)O1` (some centres undefined), the Change in the test on Canis familiaris was -31%; in the test with Rattus norvegicus, -25%.

In the case of `CCC(C)(C)C(=O)O[C@@H]1C2C(=C[C@H](C)[C@H]1[C@H](C)O)C=C[C@H](C)[C@@H]2CC[C@@H]1C[C@@H](O)CC(=O)O1` (some centres undefined), the Change with Canis familiaris is listed as -32%; with Rattus norvegicus, -28%.

With `CCC(C)(C)C(=O)O[C@@H]1C2C(=C[C@H](C)[C@H]1CO)C=C[C@H](C)[C@@H]2CC[C@@H]1C[C@@H](O)CC(=O)O1` (some centres undefined), the results for the Change with Canis familiaris and with Rattus norvegicus were 0% and -69%, respectively. In addition, the IC50 in test [1] amounted to 10.8 nM.

`CC[C@H](C)C(=O)O[C@H]1CCC=C2C=C[C@H](C)[C@H](CC[C@@H]3C[C@@H](O)CC(=O)O3)[C@H]21` [MEVASTATIN]: the IC50 in test [1] came out at 28.4 nM.
